# Source: PubChem BioAssay (several laboratories)
# CaV13 ICDI inh – Primary screen for inhibitors of IQ motif and Ca2+-dependent inactivation inhibitor domain binding in CACNA1D, Förster resonance energy transfer in living cells, …. HEK cells, CFP/YFP FRET ICDI-IQ, plate reader, 10 min; percent FRET-ratio fall versus neutral wells. inhibition, % at 12.3 µM. actives 0.098% (n = 340,000);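 active means mean replicate inhibition of at least 30% and at least 1% of replicates passing that level; inconclusive means only one of the two criteria is met; inactive means neither criterion is met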
# TWEAK-Fn14 inh – inhibitors of TWEAK-Fn14 interaction signaling; TWEAK-stimulated Fn14 reporter cells, luciferase luminescence, 8 h; inhibition, % at 10 µM; actives 2% (n = 360,000); AID 1159606; in the data active means inhibition above about 50%
# LGR2 inh – inhibitors of bursicon-induced Drosophila LGR2 receptor cAMP signaling; HEK293 LGR2, CRE-luciferase, bursicon-stimulated, 4 h; inhibition, % at 9.99 µM; actives 0.35% (n = 380,000);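 active means drop in luminescence signal, shown as inhibition above about 50% in the replicate tests, limit read from the data, passing the limit was not always enough; inconclusive means probably only some replicates passing the limit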;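 further: agonist challenge used bursicon conditioned medium at about half maximal strength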
# Xi reactivation – activators of X-chromosome reactivation in mouse fibroblasts; XiGFP mouse fibroblasts, % GFP-positive cells imaging, 3 d; cells co-treated with 5-aza-dC sensitizer; scaled so ellipticine positive control = 100%; actives 0.055% (n = 360,000); AID 743238; activation, % at 7.58 µM;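 active means mean normalized replicate activation at least 10% and every replicate at or above 10%; inconclusive means only one of the two criteria met; inactive means mean below 10% and not all replicates reach 10%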
#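 Assay system – SV40-immortalized XiGFP fibroblast cells, line 68-5-11 · Buffer or medium – DMEM supplemented with 5-aza-dC as sensitizing agent · Dosing – one concentration, pinned · Benchmarks – positive control ellipticine, 6 µM final · Times – 3 days compound exposure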
# TROY signal inh – inhibitors of TROY-dependent NF-kB signaling; Q293 LMP1-TROYcd NF-kB luciferase reporter, 4 h; inhibition, % at 10 µM; actives 0.98% (n = 360,000);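 active means compounds whose plate-normalised and pattern-corrected inhibition of the luciferase reporter signal at the single screening dose is 50% or more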
# A number is an active result; – = inactive; ? = inconclusive; · = no result given. Hits are enriched below; roughly 2% of the tested compounds scored in any of these assays.
SMILES,CaV13 ICDI inh,TWEAK-Fn14 inh,LGR2 inh,Xi reactivation,TROY signal inh
N#CC(c1ccccc1)c1ccc2c(C(F)(F)F)cc(C(F)(F)F)nc2n1 (configuration not stated),·,53,·,·,59
CN1CCN(S(=O)(=O)c2ccc(Sc3nnnn3-c3ccccc3)c([N+](=O)[O-])c2)CC1,–,100,·,–,–
COc1ccc(S(=O)(=O)NCCN2CCNC2=O)cc1OC,–,–,–,–,–
O=C(CSc1nnnn1-c1ccc(Cl)cc1)NC(=O)Nc1ccc2c(c1)OCCO2,–,–,–,·,–
O=C(C[C@H]1C[C@H](C(=O)N2CCCCC2)[C@@]2(CCc3ccccc3)c3[nH]c4ccc(Cl)cc4c3CCN2C1=O)NCCCn1ccnc1,–,–,–,–,55.4
C/C=C/c1ccc2c(c1)O[C@@H](CN(C)C(=O)NC(C)C)[C@@H](C)CN([C@H](C)CO)S2(=O)=O,·,·,–,–,·
COc1ccc(CCN=C(N)NS(=O)(=O)c2ccc(OC)cc2)cc1,–,–,–,–,–
C[C@H](NC(=O)C[C@@H]1CC[C@@H]2[C@H](COC[C@H](O)CN2C(=O)Nc2cccc(F)c2)O1)c1ccccc1,·,·,–,–,·
C[C@H](CO)N1C[C@H](C)[C@H](CN(C)S(=O)(=O)c2ccc(Cl)cc2)OCc2ccccc2-c2c(n(C)c3ccccc23)C1=O,–,62,–,–,–
O=C(COC(=O)c1cccc(S(=O)(=O)N2CCCCC2)c1)NCc1ccccc1,–,–,–,–,–
Cc1ccc(O)c(N=Nc2ccccc2)n1,–,57,?,–,–
CN(C)S(=O)(=O)c1ccc(-c2csc(N/N=C/c3ccc(O)cc3)n2)cc1,–,98.7,–,–,68.7
COc1cc(C(=O)N2CCN(c3ccc([N+](=O)[O-])cc3)CC2)ccc1OCc1c(C)noc1C,–,73.0,·,·,·
C[C@H](CO)N1C[C@H](C)[C@@H](CN(C)S(=O)(=O)c2ccc(Cl)cc2)Oc2ccc(NS(=O)(=O)c3cn(C)cn3)cc2CC1=O,·,·,–,–,·
CC(=O)c1c(NCc2ccccc2)nc(=O)n(-c2ccccc2)c1C,–,–,·,·,–
COc1cc(SC)ccc1C(=O)Nc1ccc(C)cc1,–,–,·,–,–
COc1cccc(CNC(=O)COC(=O)c2nc(Cl)c(Cl)c(Cl)c2Cl)c1,–,93.7,–,–,–
COc1ccc2nc(NC(=O)CSc3nc(SC)ns3)sc2c1,–,53,–,–,–
CCOC(=O)c1c(NC(=O)c2nn(CC)cc2Br)sc2c1CCCCC2,–,–,·,·,–
COc1ccc(-c2cn(CC[C@@H]3CC[C@H](NC(=O)Nc4ccc(F)cc4)[C@H](CO)O3)nn2)cc1,·,·,–,–,·
COc1ccccc1CNC(=O)c1oc2ccc(S(=O)(=O)N3CCCC3)cc2c1C,·,–,·,·,–
NS(=O)(=O)c1ccc(CCNc2ccn3nc(-c4ccccc4)cc3n2)cc1,–,–,–,–,–
O=C(O)COc1ccc(-c2nccc(-c3ccccn3)n2)cc1,–,61.3,–,–,–
CCC1CSC(Nc2ccc(C(=O)/C=C/c3cccc(C)c3)cc2)=N1 (configuration not stated),–,52,·,–,–
COc1ccc(-c2csc(N3N=C(C)C(C)C3=O)n2)cc1 (configuration not stated),–,–,–,–,–
SMILES,CaV13 ICDI inh,TWEAK-Fn14 inh,LGR2 inh,Xi reactivation,TROY signal inh
N#C/C(=C\c1ccc(N2CCCCC2)o1)C(=O)Nc1cccc(Br)c1,–,–,–,93.7,–
C[C@H](CO)N1C[C@H](C)[C@@H](CN(C)Cc2ccc(Oc3ccccc3)cc2)Oc2ncc(-c3ccncc3)cc2C1=O,·,·,–,–,·
Nc1c(C(=O)OCC2CCCO2)c2nc3ccccc3nc2n1C1CCCC1 (configuration not stated),–,–,·,·,60
CC[C@]12c3[nH]c4cc(CCC(=O)N(C)C)ccc4c3CCN1C(=O)[C@@H](CC(=O)NCC13CC4CC(CC(C4)C1)C3)C[C@@H]2C(=O)N1CCN(C(=O)c2ccco2)CC1,–,96,–,–,–
Cn1c(N)c(C(=O)CSc2nn(-c3ccc(F)cc3)c(=S)s2)c(=O)n(C)c1=O,–,60,–,–,–
Cc1ccc(S(=O)(=O)N2CCOCC2)cc1C(=O)NCCN1C(=O)S/C(=C\c2ccccc2Cl)C1=O,–,–,–,–,–
CC1C=CC(C)C(C(=O)c2ccccc2)C1C(=O)c1ccccc1 (configuration not stated),–,–,·,–,–
COc1ccc(C(C)(C)C)cc1NC(=O)CNc1cccc2ccccc12,–,58.3,–,–,–
CCCCc1ccc(NC(=O)c2cnccn2)cc1,–,64,65,–,–
COc1ccc(Nc2ncc(C(=O)O)c3ccccc23)cc1,–,–,·,·,–
Cc1nc(SCC(=O)Nc2nc3ccccc3s2)n[nH]1,–,–,–,–,–
Cc1ccc(S(=O)(=O)Nc2ccc(Br)cc2C(NCC(=O)O)c2ccccc2)cc1 (configuration not stated),–,–,–,–,–
